Here are results for 1 compound from ChEMBL document CHEMBL3877303 (J Med Chem, 2017).

The source made the active and inactive calls. The rule behind the calls is not given here.

The target in data set [1] is T1, Macrophage colony-stimulating factor 1 receptor (Homo sapiens, UniProt P07333). Kind of data set: Inhibition of recombinant His-tagged human CSF1R cytoplasmic domain expressed in baculovirus expression system measured after 1 hr by FRET based Z'Lyte assay. In a few lines: (§1)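 Z'-LYTE FRET biochemical kinase assay run by Invitrogen on selected kinases identified from binding profiling; IC50 from dose-response.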

In data set [2] the target is Epithelial discoidin domain-containing receptor 1 (Homo sapiens, UniProt Q08345). As to the kind of experiment: Inhibition of human GST-tagged DDR1 cytoplasmic domain expressed in baculovirus expression system measured after 1 hr by FRET based Z'Lyte assay. In a few lines:
as §1

In data set [3] the target is Tyrosine-protein kinase Lck (Homo sapiens, UniProt P06239). Kind of data set: Inhibition of recombinant C-terminal His-tagged human LCK cytoplasmic domain expressed in baculovirus expression system measured after 1 hr by FRET based Z'Lyte assay. The procedure, abridged:
as §1

Data set [4] concerns the target Platelet-derived growth factor receptor beta (Homo sapiens, UniProt P09619). Kind of data set: Inhibition of Tel-fused PDGFR-beta (unknown origin) expressed in BAF3 cells assessed as growth inhibition measured after 72 hrs by CellTiter-Glo or CCK8 assay. The class given is cell-based. In a few lines:
(§2)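 BaF3 lines were made by retroviral transduction with kinase-fusion MSCV vectors packaged in HEK293T cells. Cells were selected with puromycin for 48 h, then selected again without IL-3 so growth depends on the introduced kinase. […] They were seeded at 1 to 2.5×10^4 cells/mL with compound dilutions and incubated 72 h. Viability was read by CellTiter-Glo luminescence or CCK-8 absorbance (450/655 nm), normalized to DMSO control; GI50 was curve-fitted from triplicate tests.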

Data set [5] relates to Mast/stem cell growth factor receptor Kit (Homo sapiens), P10721 [V559D,V654A]. As to the kind of experiment: Inhibition of Tel-fused c-KIT V559D/V654A double mutant (unknown origin) expressed in BAF3 cells assessed as growth inhibition measured after 72 hrs by CellTiter-Glo or CCK8 assay. In kind it is cell-based. In a few lines:
as §2
For orientation: ATP-based viability assays read luminescence as a measure of living cells.

In data set [6] the target is T2, BCR/ABL p210 fusion protein (Homo sapiens, UniProt A1Z199). As to the kind of experiment: Inhibition of BCR/ABL p210 fusion protein mediated signaling pathways assessed as reduction in Stat5 phosphorylation at Y694 in human K562 cells at 0.01 to 3 uM measured after 2 hrs by immunoblotting. In kind it is cell-based. In a few lines:
(§3)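 After an ice-cold PBS wash, cells were lysed in RIPA buffer (50 mM Tris pH 8.0) with protease and phosphatase inhibitors, and protein was quantified by BCA. Lysates were run on SDS-PAGE, transferred to PVDF and blocked in 5% milk/TBST. Phospho- and total proteins were probed by immunoblot with ECL detection; β-actin served as loading control.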

In data set [7] the target is T2, BCR/ABL p210 fusion protein. As to the kind of experiment: Inhibition of BCR/ABL p210 fusion protein mediated signaling pathways assessed as reduction in ERK phosphorylation at T202/Y204 in human K562 cells at 0.01 to 3 uM measured after 2 hrs by immunoblotting. In kind it is cell-based. The procedure, abridged: as §3
For data set [8] the target is unchanged. Kind of data set: Inhibition of BCR/ABL p210 fusion protein mediated signaling pathways assessed as reduction in CrkL phosphorylation at Y207 in human KU812 cells at 0.01 to 3 uM measured after 2 hrs by immunoblotting. The class given is cell-based. The procedure, abridged: as §3
(Immunoblotting shows a protein as a band on a membrane.)

Data set [9] has as its target T3, Mast/stem cell growth factor receptor Kit (Homo sapiens, UniProt P10721). Kind of data set: Inhibition of c-KIT autophosphorylation at Y703 in human GISTT1 cells at 0.03 to 10 uM measured after 2 hrs by immunoblotting. In kind it is cell-based. In a few lines:
as §3

Data set [10] addresses T3, Mast/stem cell growth factor receptor Kit. As to the kind of experiment: Inhibition of c-KIT mediated signaling pathways assessed as reduction in AKT phosphorylation at S473 in human GISTT1 cells at 0.03 to 10 uM measured after 2 hrs by immunoblotting. In kind it is cell-based. The procedure, abridged:
as §3

Data set [11] shares this target. Kind of data set: Inhibition of c-KIT mediated signaling pathways assessed as reduction in S6 phosphorylation at S235/236 in human GISTT1 cells at 0.03 to 10 uM measured after 2 hrs by immunoblotting. The class given is cell-based. The procedure, abridged:
as §3

Data set [12] shares this target. Kind of data set: Inhibition of c-KIT mediated signaling pathways assessed as reduction in S6K phosphorylation at T389 in human GIST882 cells at 0.03 to 10 uM measured after 2 hrs by immunoblotting. In kind it is cell-based. In a few lines: as §3
The nature of data set [13]: Cell cycle arrest in human K562 cells assessed as accumulation at G0/G1 phase at 0.3 uM after 24 hrs by propidium iodide/RNase staining based flow cytometry. The class given is functional. In a few lines: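 Cells were exposed to serially diluted compound, then fixed in cold 70% ethanol overnight at -20 °C. They were stained with PI/RNase buffer for DNA-content cell-cycle analysis.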
A general note: Flow cytometry measures light scatter and fluorescence of single cells or particles in a stream.

The test system of the next data set is MEG-01. Kind of data set: Induction of apoptosis in human MEG01 cells assessed as increase in cleaved caspase-3 level at 0.1 to 3 uM by Western blot analysis. In kind it is functional, cell-based.
The subject of a further data set is GISTT1. Kind of data set: Induction of apoptosis in human GISTT1 cells assessed as increase in cleaved caspase-3 level at 0.1 to 3 uM by Western blot analysis. In kind it is functional, cell-based. In a few lines:
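Cells were treated with DMSO or serially diluted compound for the indicated periods. They were washed in ice-cold PBS and lysed in RIPA buffer with protease/phosphatase inhibitors, and protein was quantified by BCA. Lysates were resolved by SDS-PAGE, transferred to PVDF and blocked in 5% milk/TBST. Blots were probed for PARP and caspase-3, with β-actin as loading control, and detected by ECL.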

Data set [14] is described as follows: AUC (0 to infinity) in Sprague-Dawley rat at 1 mg/kg, iv. In kind it is ADME, organism-based. The arrangement: dose 1 mg/kg, route intravenous, time infinity. Conditions: in vivo. In a few lines: (§4)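 Male Sprague-Dawley rats aged six to eight weeks were fasted overnight and then dosed iv or orally. Blood (~0.2 mL) was drawn from the jugular vein into heparin and kept on ice. Sampling was at 1 min to 8 h for iv and 5 min to 24 h for oral. Plasma was separated by centrifugation at 2-8 °C and stored at -80 °C until analysis.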

Data set [15] can be described thus: Mean residence time (0 to t) in Sprague-Dawley rat at 1 mg/kg, iv. The class given is ADME, organism-based. The following applies: in vivo. The procedure, abridged:
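Male Sprague-Dawley rats, 6-8 weeks old, fasted overnight, dosed iv or po. Jugular vein blood (~0.2 mL, heparin) sampled at 1 min to 8 h (iv) or 5 min to 24 h (po). Plasma separated by centrifugation at 2-8 °C and stored at -80 °C before analysis.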

Data set [16] is described as follows: Cmax in Sprague-Dawley rat at 1 mg/kg, iv. In kind it is ADME, organism-based. The following applies: in vivo. The arrangement: dose 1 mg/kg, route intravenous. The procedure, abridged:
as §4

A short description of data set [17]: AUC (0 to infinity) in Sprague-Dawley rat at 10 mg/kg, po. The following applies: in vivo. The arrangement: dose 10 mg/kg, time infinity, route oral. In kind it is ADME, organism-based. In a few lines: as §4
Data set [18] is described as follows: Half life in Sprague-Dawley rat at 10 mg/kg, po. The following applies: in vivo. In kind it is ADME, organism-based. The procedure, abridged: as §4
The nature of data set [19]: Anticancer activity against human K562 cells xenografted in nu/nu mouse assessed as tumor weight at 25 mg/kg administered via oral gavage measured after 28 days (reference value: 6.75 g). The class given is functional. The procedure, abridged: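 Female nu/nu mice received ten million K562 cells subcutaneously in the right flank, in PBS mixed 1:1 with Matrigel. Daily oral gavage began at 200-400 mm³ tumor size, with 4 or 5 mice per group. Dosing was 25, 50 or 100 mg/kg/d or vehicle (0.5% methylcellulose/0.4% Tween80) for 28 days. Body weight and tumor size were normalized to initial values, and final tumor weight was recorded. Data are mean ± SEM.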

The target in data set [20] is T1, Macrophage colony-stimulating factor 1 receptor. Conditions: BaF3.
Data set [21] can be described thus: Anticancer activity against human GISTT1 cells xenografted in nu/nu mouse assessed as tumor weight at 25 mg/kg, po administered daily via oral gavage measured 21 days post compound treatment (reference value: 2.86 g).

T2 sequence (A1Z199 1-97): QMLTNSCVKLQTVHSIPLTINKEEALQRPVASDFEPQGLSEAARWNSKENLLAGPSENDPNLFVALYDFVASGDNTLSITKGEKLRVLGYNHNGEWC
T3 sequence (P10721 whole entry): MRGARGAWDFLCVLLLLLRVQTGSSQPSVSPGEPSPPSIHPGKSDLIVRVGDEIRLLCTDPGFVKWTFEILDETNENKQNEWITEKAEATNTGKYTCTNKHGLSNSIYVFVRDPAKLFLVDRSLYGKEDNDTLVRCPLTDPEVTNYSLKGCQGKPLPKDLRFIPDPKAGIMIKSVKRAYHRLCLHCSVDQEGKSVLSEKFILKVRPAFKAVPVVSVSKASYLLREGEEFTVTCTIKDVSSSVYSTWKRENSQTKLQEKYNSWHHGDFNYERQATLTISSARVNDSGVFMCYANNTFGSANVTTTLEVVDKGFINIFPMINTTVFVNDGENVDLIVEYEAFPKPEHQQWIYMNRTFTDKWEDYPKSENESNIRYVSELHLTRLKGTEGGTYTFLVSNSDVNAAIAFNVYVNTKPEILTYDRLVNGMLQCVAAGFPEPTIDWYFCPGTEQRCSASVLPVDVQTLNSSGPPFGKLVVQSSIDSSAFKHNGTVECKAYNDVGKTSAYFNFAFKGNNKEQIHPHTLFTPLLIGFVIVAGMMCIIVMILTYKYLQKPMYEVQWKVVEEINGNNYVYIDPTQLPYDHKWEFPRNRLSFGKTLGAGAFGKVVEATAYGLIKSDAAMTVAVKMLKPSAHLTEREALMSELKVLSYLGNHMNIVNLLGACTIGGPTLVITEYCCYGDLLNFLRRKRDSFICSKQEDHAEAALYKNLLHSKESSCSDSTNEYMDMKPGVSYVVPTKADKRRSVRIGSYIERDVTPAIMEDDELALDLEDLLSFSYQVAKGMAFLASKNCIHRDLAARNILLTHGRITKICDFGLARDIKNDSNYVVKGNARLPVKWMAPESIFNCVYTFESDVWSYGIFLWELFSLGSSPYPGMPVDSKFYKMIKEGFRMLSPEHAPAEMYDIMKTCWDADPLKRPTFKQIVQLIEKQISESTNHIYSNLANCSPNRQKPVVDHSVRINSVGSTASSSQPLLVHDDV
T1 sequence (P07333 whole entry, the tested form may be a part): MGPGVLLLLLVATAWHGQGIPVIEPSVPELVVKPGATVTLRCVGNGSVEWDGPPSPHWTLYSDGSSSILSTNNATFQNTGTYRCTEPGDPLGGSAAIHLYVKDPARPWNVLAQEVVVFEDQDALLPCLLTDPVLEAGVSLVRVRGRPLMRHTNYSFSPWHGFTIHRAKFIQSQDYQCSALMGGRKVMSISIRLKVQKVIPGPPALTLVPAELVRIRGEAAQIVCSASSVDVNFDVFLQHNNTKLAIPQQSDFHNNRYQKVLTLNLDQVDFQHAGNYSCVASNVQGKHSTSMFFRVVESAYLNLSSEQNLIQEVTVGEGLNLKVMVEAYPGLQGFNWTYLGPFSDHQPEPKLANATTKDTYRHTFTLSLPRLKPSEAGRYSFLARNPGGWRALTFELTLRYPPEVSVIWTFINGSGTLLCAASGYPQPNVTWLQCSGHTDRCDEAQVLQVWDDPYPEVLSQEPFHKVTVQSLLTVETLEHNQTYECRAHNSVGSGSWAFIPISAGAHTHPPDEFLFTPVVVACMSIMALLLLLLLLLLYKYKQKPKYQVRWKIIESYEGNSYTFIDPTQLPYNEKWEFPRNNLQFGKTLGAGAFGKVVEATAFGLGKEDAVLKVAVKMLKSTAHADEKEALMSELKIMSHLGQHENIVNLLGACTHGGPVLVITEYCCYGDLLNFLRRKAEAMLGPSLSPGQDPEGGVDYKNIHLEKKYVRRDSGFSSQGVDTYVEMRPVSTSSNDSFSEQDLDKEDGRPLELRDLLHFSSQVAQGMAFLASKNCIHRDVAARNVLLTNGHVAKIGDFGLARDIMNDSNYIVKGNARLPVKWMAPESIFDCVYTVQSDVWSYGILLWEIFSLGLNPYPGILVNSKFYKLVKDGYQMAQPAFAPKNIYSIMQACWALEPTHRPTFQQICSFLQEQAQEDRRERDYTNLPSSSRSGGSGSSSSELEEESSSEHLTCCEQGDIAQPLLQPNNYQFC
Sequence of Platelet-derived growth factor receptor beta (P09619 whole entry, the tested form may be a part): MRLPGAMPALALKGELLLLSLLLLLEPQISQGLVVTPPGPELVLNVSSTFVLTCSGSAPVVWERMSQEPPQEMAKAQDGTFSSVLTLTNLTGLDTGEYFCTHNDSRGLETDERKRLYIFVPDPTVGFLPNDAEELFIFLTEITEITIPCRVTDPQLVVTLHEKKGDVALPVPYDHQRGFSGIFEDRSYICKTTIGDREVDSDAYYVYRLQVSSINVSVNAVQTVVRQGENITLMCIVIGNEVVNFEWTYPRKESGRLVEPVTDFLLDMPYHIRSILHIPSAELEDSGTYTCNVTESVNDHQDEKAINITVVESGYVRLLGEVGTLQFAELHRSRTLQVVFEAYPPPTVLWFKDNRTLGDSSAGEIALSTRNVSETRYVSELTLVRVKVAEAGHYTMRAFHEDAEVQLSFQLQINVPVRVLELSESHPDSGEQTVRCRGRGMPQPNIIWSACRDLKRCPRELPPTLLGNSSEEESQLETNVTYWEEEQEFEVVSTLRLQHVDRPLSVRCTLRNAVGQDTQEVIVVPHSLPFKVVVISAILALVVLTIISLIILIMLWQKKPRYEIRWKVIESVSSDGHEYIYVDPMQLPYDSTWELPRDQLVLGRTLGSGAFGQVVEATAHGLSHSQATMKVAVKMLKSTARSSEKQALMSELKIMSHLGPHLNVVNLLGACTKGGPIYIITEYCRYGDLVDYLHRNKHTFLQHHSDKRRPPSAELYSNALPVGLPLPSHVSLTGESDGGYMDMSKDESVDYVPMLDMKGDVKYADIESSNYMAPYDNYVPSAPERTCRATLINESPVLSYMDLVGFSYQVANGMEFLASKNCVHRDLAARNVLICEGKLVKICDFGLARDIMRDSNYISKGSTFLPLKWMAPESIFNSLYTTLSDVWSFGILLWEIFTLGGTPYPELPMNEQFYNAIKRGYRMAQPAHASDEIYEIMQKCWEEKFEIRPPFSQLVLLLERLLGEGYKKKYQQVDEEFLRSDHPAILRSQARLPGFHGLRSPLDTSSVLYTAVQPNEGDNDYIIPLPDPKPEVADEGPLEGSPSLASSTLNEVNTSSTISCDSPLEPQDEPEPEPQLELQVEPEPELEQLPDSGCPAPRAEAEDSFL
Sequence of Mast/stem cell growth factor receptor Kit (Homo sapiens), P10721 [V559D,V654A] (P10721 whole entry V559D/V654A, the tested form may be a part): as the sequence (P10721 whole entry) above, with V559D, V654A counted along it
Sequence of Epithelial discoidin domain-containing receptor 1 (Q08345 whole entry, the tested form may be a part): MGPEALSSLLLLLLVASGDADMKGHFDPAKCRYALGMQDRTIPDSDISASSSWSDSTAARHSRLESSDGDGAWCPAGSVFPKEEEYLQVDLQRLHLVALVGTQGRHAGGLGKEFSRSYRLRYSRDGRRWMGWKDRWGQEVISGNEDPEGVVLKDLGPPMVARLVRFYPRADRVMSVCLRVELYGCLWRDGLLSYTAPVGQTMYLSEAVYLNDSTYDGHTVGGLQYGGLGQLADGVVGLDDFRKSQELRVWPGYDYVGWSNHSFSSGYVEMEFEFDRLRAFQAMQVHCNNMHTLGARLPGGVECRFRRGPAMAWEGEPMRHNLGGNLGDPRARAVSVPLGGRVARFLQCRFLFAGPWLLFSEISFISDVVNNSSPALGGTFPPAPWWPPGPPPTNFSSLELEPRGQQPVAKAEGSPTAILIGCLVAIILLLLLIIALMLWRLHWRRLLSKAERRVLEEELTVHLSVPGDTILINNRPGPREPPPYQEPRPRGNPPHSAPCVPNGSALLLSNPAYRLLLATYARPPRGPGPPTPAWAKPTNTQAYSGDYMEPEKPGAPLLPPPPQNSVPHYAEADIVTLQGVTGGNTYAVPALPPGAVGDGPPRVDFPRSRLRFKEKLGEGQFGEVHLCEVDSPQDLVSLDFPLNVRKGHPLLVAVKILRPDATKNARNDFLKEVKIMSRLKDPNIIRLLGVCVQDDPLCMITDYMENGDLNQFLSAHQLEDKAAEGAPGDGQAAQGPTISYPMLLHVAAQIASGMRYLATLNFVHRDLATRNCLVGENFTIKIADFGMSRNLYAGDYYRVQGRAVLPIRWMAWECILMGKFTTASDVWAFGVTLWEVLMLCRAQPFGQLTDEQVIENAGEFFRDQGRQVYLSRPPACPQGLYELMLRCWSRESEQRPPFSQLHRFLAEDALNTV
Sequence of Tyrosine-protein kinase Lck (P06239 whole entry, the tested form may be a part): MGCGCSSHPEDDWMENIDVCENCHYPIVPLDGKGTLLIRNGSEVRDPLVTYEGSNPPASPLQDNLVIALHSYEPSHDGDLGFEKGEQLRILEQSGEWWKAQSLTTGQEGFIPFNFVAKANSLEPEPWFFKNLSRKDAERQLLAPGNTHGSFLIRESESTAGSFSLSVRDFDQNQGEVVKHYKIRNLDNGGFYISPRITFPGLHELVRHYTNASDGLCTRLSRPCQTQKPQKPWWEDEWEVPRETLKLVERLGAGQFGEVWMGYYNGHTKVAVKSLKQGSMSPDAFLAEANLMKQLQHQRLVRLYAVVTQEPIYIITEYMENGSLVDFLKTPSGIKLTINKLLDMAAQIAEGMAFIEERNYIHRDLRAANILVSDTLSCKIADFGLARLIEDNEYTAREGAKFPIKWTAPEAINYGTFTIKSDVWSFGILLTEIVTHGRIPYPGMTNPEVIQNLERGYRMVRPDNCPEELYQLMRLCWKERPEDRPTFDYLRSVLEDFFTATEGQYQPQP

As for `Cc1ccc(C(=O)N2CCC(Oc3cc(NC(=O)c4ccc(CN5CCN(C)CC5)c(C(F)(F)F)c4)ccc3C)CC2)cn1`, the IC50 (commonly the point on the concentration scale where inhibition reaches its midpoint) in data set [1] was 227 nM; in data set [2] it was 116 nM; in data set [3] it was 12 nM. In addition, the GI50 (usually the concentration giving 50% growth inhibition) in data set [4] worked out at 14 nM; in data set [5] it was 2870 nM; in data set [20], 162 nM. Besides, the inhibition result in [6], in data set [7], in [8], in [9], in [10] and in data set [11] was “Active” throughout. Moreover, the inhibition result in [12] is “Active”. Further, the result (in [13]; with MEG-01; in the data set on GISTT1) was Active. Further, the AUC(0-inf) (usually the area under the concentration-time curve extrapolated to infinity) in data set [14] came out at 558 ng·h/mL; in [17], 2430 ng·h/mL. Further, the MRT last (in general, a mean duration of stay, worked out from the concentration-time curve) in data set [15] is 1.93 h. Besides, in data set [16], the concentration peaked (Cmax) at 825 ng/mL. For the same compound, the half-life (in general, the time in which the quantity being followed falls by half) in data set [18] is 2.83 h. Further, the figures for the Activity in data set [19] and in data set [21] were 7.46 g and 2.2 g, respectively.
